# Reference: publication PMC4655421 (ACS Chemical Biology, 2015)
# “And” between values parts separate entries of the source, which are not always exact repeats. Equal values may be shown once.
# Legend:
# Rho-MatB [1] = target: T1, Rho-MatB (Rhodopseudomonas palustris, UniProt Q6ND88, C106A/K488A/Q457C/R286C); assay: Fluorescence of Rho-MatB with various ligands; assay type: binding; conditions: in words
# T1 sequence (Q6ND88 1-503 C106A/R286C/Q457C/K488A): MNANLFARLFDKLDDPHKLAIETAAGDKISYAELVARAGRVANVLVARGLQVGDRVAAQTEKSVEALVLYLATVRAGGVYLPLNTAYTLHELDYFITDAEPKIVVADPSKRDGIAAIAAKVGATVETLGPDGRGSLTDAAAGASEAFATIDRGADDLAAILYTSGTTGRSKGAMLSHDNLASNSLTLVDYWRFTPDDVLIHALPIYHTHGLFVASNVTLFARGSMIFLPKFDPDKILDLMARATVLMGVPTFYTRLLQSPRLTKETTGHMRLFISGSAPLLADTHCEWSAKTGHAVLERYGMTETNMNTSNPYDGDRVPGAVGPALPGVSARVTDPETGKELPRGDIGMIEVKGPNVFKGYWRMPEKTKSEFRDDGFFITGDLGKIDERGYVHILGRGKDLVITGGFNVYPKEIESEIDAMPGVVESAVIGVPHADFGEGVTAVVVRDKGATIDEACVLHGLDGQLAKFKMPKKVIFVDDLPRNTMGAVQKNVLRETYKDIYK
# pyruvate kinase = pyruvate kinase (Oryctolagus cuniculus, UniProt P11974); assay: Steady-state ATP production by pyruvate kinase monitored by Rho-MatB; assay type: biochemical, rabbit
# pyruvate kinase, sequence (P11974 whole entry): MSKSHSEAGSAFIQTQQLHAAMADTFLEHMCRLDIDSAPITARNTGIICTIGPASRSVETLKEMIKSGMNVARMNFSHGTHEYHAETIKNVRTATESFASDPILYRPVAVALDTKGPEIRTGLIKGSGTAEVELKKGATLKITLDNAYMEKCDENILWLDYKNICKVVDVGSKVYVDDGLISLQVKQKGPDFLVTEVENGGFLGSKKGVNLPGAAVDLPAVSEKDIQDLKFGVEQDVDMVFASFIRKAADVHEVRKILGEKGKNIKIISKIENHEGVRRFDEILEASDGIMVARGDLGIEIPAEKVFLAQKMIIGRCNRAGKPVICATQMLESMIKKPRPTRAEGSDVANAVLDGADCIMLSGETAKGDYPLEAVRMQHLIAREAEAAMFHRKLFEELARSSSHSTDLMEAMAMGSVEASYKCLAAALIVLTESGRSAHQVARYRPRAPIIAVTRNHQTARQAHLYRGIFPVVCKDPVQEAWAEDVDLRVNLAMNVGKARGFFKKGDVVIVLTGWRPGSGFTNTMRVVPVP
# Rho-MatB [2] = target: T1, Rho-MatB; assay: ATP titration of Rho-MatB in the presence of other nucleotides; assay type: binding; conditions: for fluorescence ratio of ATP titration: 1 μM Rho-MatB titrated with ATP in presence of 100 μM of the named nucleotide
# How it was run: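 ATP was titrated into 1 μM labelled sensor, alone or with 100 μM ADP, dATP, ATPγS or AMP-PNP. Buffer was Hepes pH 7.0 / NaCl / MgCl2 / BSA, with excitation at 553 nm and emission at 571 nm. Dilution-corrected data were fitted to a quadratic binding equation to give the apparent Kd for ATP and the fluorescence ratio.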
# Rho-MatB [3] = target: T1, Rho-MatB; assay: Fluorescence titration of nucleotides to Rho-MatB; assay type: binding
# Rho-MatB [4] = target: T1, Rho-MatB; assay: Stopped-flow association and dissociation kinetics of Rho-MatB and ATP; assay type: binding; conditions: 25 °C
# How it was run: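 Stopped-flow fluorescence at 25 °C in Hepes pH 7.0, NaCl, MgCl2, BSA buffer. In one format, a range of sensor concentrations in 10-fold excess over ATP gave single-exponential traces, with at least three traces averaged at 1.3 and 2.5 μM. In the other, 0.25 μM sensor was mixed with excess ATP, giving biphasic traces. kobs (fast phase) was plotted against the excess reactant; linear-regression slope gave association and intercept gave dissociation.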
# RpMatB K488A = conditions: read-out: Kd for ATP; unlabeled RpMatB K488A; cited from earlier work
# ATeam = ATeam biosensor; cited from earlier work
# [5] = 0.25 μM Rho-MatB, ATP in large excess
# [6] = Rho-MatB in 10-fold excess over ATP
structure (smiles),measurement,setting,value
Nc1nc2c(ncn2[C@@H]2O[C@H](COP(=O)(O)OP(=O)(O)O)[C@@H](O)[C@H]2O)c(=O)[nH]1 [GDP],effect on the fluorescence of Rho-MatB,Rho-MatB [1],did not significantly affect the fluorescence
C=C(OP(=O)(O)O)C(=O)O [phosphoenolpyruvate],average specific activity,pyruvate kinase,0.76 μM s^–1 U^–1 mL and 0.76 ± 0.02 μM s^–1 U^–1 mL
same,average Vmax,pyruvate kinase; n = 5,0.0190 ± 0.0004 μM s^–1
Nc1nc2c(ncn2[C@@H]2O[C@H](COP(=O)(O)OP(=O)(O)OP(=O)(O)O)[C@@H](O)[C@H]2O)c(=O)[nH]1 [GTP],effect on the fluorescence of Rho-MatB,Rho-MatB [1],did not significantly affect the fluorescence
Nc1ncnc2c1ncn2[C@H]1C[C@H](O)[C@@H](COP(=O)(O)OP(=O)(O)OP(=O)(O)O)O1 [dATP],fluorescence ratio of ATP titration,Rho-MatB [2],2.3
"Nc1ncnc2c1ncn2[C@@H]1O[C@H](COP(=O)(O)OP(=O)(O)NP(=O)(O)O)[C@@H](O)[C@H]1O [AMP-PNP, adenosine 5′-(β,γ-imido)triphosphate]",fluorescence ratio of ATP titration,Rho-MatB [2],2.4
Nc1ncnc2c1ncn2[C@@H]1O[C@H](COP(=O)(O)OP(=O)(O)O)[C@@H](O)[C@H]1O [ADP],fluorescence ratio of ATP titration,Rho-MatB [2],3.0
Nc1ncnc2c1ncn2[C@@H]1O[C@H](COP(=O)(O)OP(=O)(O)OP(=O)(O)O)[C@@H](O)[C@H]1O [ATP],higher affinity for ATP than ADP,Rho-MatB [3]; Rho-MatB,67 fold
same,increase in fluorescence intensity on ATP binding,"Rho-MatB [3]; excitation 553 nm, emission 575 nm, 1 μM Rho-MatB",3.7 fold
same,association rate constant (fast phase),Rho-MatB [4]; [5],1.83 ± 0.02 μM^–1 s^–1 and 1.8 μM^–1 s^–1
same,"intercept (dissociation rate constant, fast phase)",Rho-MatB [4]; [5],8.15 ± 0.17 s^–1 and 8.2 s^–1
same,association rate constant,Rho-MatB [4]; [6],0.72 μM^–1 s^–1
same,intercept (dissociation rate constant),Rho-MatB [4]; [6],8.0 s^–1 and 7.95 ± 0.18 s^–1
same,Kd,RpMatB K488A,0.31 µM
same,higher affinity for ATP than ADP,ATeam,30 fold
CC(C)(COP(=O)(O)OP(=O)(O)OC[C@H]1O[C@@H](n2cnc3c(N)ncnc32)[C@H](O)[C@@H]1OP(=O)(O)O)[C@@H](O)C(=O)NCCC(=O)NCCS [coenzyme A],effect on the MgATP-induced fluorescence increase,Rho-MatB [1],did not inhibit
same,effect on the fluorescence of Rho-MatB,Rho-MatB [1],no effect
O=C(O)CC(=O)O [malonate],effect on the MgATP-induced fluorescence increase,Rho-MatB [1],did not inhibit
same,effect on the fluorescence of Rho-MatB,Rho-MatB [1],no effect
Nc1ncnc2c1ncn2[C@@H]1O[C@H](COP(=O)(O)O)[C@@H](O)[C@H]1O [AMP],effect on the fluorescence of Rho-MatB,Rho-MatB [1],did not significantly affect the fluorescence
"Nc1ncnc2c1ncn2[C@@H]1O[C@H](CO[P@](=O)(O)O[P@](=O)(O)O[P@@](=O)(O)S)[C@@H](O)[C@H]1O [ATPγS, adenosine 5′-(γ-thio)triphosphate]",Kd,Rho-MatB [3],16.2 ± 0.8 µM
same,fluorescence ratio of ATP titration,Rho-MatB [2],1.9
same,increase of apparent Kd for ATP,Rho-MatB [2]; fixed concentration of the named nucleotide,~5 fold
